Data taken from PMC11520922 (International Journal of Nanomedicine, 2024).
Entries after “also recorded” stand apart in the source; their conditions may differ.

What was measured:
[1] = clinical; cited from earlier work
[2] = cited from earlier work
[3] = cited from earlier work; remark: listed apart in the source
[4] = tested on: Peripheral Blood Mononuclear Cells (PBMCs); experiment: Ex vivo peripheral blood mononuclear cells; format: cell-based, male Sprague–Dawley rats; settings: rat PBMCs
Outline: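 PBMCs came from the peripheral blood of male Sprague–Dawley rats. They were isolated by Ficoll–Paque density-gradient centrifugation, collected from the interphase and washed three times in RPMI 1640. Cells were plated at 1×10^6/well in RPMI 1640 with 10% FBS (37 °C, 5% CO2) and incubated overnight with free test compound or albumin-nanoparticle formulation. Viability was then read by the CCK-8 A450 procedure used for HuT-78.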

[5] = In vivo pharmacokinetic study; design: species or system Sprague–Dawley rats
Outline: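 Male Sprague–Dawley rats (~300 g) were anaesthetised with Zoletil i.m. at […]. They received test compound in 10% ethanol or as albumin nanoparticles s.c. at 0.33 mg g−1. Blood (400 μL) was drawn from the subclavian vein at 0.08–6 h into heparin tubes. Plasma was spiked with carbamazepine internal standard, deproteinised with methanol, dried and reconstituted in methanol. Analysis was by RP-18 HPLC at 265 nm, and parameters were computed by first-order kinetic modelling.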

[6] = male, Sprague-Dawley, rat, plasma, sc, 0.333 mg

Q: For O=C(/C=C/c1cccc(S(=O)(=O)Nc2ccccc2)c1)NO [Belinostat], which “thrombocytopenia adverse events, Grade 3 to 4” value [1] is on record?
A: ~ 7%

Q: And the “thrombocytopenia adverse events, all grades” value [1]?
A: ~ 16%

Q: And the “log P” value [2]?
A: 1.83

Q: And the pKa [2]?
A: 7.87

Q: And the protein binding affinity [3]?
A: 92.9–95.8%

Q: And the “viability of PBMCs” value ([4]; concentration 10 μM)?
A: decreases

Q: And the “viability (survival) of PBMC” value ([4]; high dose 100 μM)?
A: did not survive; also recorded: no survival

Q: And the CL ([5]; SD rats, subcutaneous, 0.333 mg g^−1, n = 3)?
A: 5.32 ± 1.53 mL/h

Q: What about the AUC(0-t) [5, 6] of the same compound?
A: 62000 ± 28700 ng·h/mL

Q: What about the Cmax [5, 6] of the same compound?
A: 8650 ± 780 ng/mL

Q: What about the Tmax [5, 6] of the same compound?
A: 0.43 ± 0.13 h

Q: And the half-life [5, 6]?
A: 4.66 ± 1.66 h
